FN deposition inh – fibronectin deposition inhibition. inhibition, % at 12.6 µM. actives 0.086% (n = 350,000). AID 743247. AH1F fibroblasts, Alexa488-fibronectin deposition fluorescence, overnight;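 active = mean inhibition across replicates of 30% or more, regardless of how many single replicates reach that level; inconclusive = mean under 30% yet at least half of replicates reach 30%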
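Assay system: AH1F fibroblasts / Quantity: 10000 cells per well / Medium: DMEM plus 2% serum, read in PBS / Reagent: labelled fibronectin 24 nM / Dosing: single dose, pinned / Times: 1 h cell attachment, overnight exposure to compound and label / Signal: fluorescence, ex 485 nm, em 525 nm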
RAD54 inh – blocks human RAD54 Holliday junction branch migration. FAM/BHQ fluorescence. inhibition, % at 10.4 µM. actives 0.14% (n = 360,000). AID 602329;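 active = mean normalized replicate activity at least 40 and at least half of replicates scoring 40 or more; inconclusive = only one of the two criteria met; inactive = mean below 40 and under half of replicates reaching 40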;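 also: inhibitors cause a drop in the FAM fluorescence signal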
PglD inh – PglD (C. jejuni) enzyme inhibition; inhibition, % at 12.5 µM; actives 0.098% (n = 360,000); purified PglD enzyme, DTNB colorimetric CoA detection; in the data active = inhibition above about 16%, passing the limit was not always enough; inconclusive = no clear call, values can overlap the other calls
ERp5 inh – blocks human ERp5 reductase activity on insulin; actives 0.05% (n = 350,000); ERp5 insulin aggregation, absorbance 650 nm, 90 min; AID 651711; inhibition, % at 9.99 µM;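 active = mean replicate inhibition above about 25%, with every replicate also reaching it, limit read from the data, passing the limit was not always enough; inconclusive = only one of those two criteria met; inactive = neither criterion met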
Target sequence (Q15084 whole entry, looked up): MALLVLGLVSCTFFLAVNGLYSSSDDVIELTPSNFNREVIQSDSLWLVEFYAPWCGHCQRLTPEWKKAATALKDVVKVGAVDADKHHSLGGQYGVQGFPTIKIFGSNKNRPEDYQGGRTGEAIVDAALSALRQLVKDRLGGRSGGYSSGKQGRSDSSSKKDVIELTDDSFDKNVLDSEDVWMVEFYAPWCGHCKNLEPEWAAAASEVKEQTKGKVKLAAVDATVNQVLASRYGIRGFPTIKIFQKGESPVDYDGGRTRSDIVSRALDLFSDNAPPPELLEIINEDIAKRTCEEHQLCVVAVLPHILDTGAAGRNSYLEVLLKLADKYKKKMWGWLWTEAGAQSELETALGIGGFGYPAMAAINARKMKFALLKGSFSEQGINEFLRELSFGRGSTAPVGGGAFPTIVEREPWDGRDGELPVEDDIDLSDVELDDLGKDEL
PDI turbidity – blocks human protein disulfide isomerase activity | PDI insulin aggregation turbidity, A650, 90 min | inhibition, % at 10 µM | actives 0.052% (n = 350,000) | AID 588391;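 active = mean inhibition across replicates of 30% or more, whatever share of single replicates reach that level; inconclusive = mean inhibition below 30% while every single replicate reaches 30%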
S100A4 inh HTS – inhibitors of human S100A4 binding to myosin IIA peptide | P26447 | S100A4/TAMRA-MyoIIA peptide fluorescence polarization | inhibition, % at 10.7 µM | actives 0.14% (n = 360,000);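 active = mean inhibition of at least 70% across replicates, with every replicate also reaching that level; inconclusive = mean inhibition reaches 70% but some replicates fall short; inactive = mean inhibition below 70%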
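Test system: S100A4 monomer protein; Medium: HEPES pH 7.2 with CaCl2, KCl, NaCl, DTT, Triton; Probe or stimulus: TAMRA-labelled myosin IIA heavy-chain peptide probe, 5 nM; Doses: one dose per compound; Times: polarization read 5 min after assay mix addition, stable 5–60 min; Benchmarks: neutral control DMSO, positive control TFP.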
Rad54 DNA ctr – binds DNA, flagging false Rad54 inhibitor hits. shares compounds with RAD54 inh. Acridine orange-DNA displacement, fluorescence polarization, 20 min. AC50, µM (doses to about 35 µM). actives 8% (n = 460);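 active = signal drop giving an AC50 within twice the top valid tested concentration of each sample, actives reach about 35 µM in these data; inactive = activity opposite to expected, plus the rest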;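 also: polarization loss reports compound binding to salmon sperm DNA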
Numbers stand for hits; n = inactive; u = inconclusive; x = not tested or not shown. Compounds with a hit are over-represented: about 0.44% of the library has one in this group of screens.

SMILES	FN deposition inh	RAD54 inh	PglD inh	ERp5 inh	PDI turbidity	S100A4 inh HTS	Rad54 DNA ctr
C=CCc1ccccc1OCC(O)CN1CCN(CCN2C(=O)c3cccc4cccc(c34)C2=O)CC1 (stereo unspecified)	n	99.5	n	n	n	n	n
COc1cc2[nH]c3c(=O)n(CCN(C(C)C)C(C)C)cnc3c2cc1OC	n	u	n	x	n	x	n
O=S(=O)(c1ccc(F)cc1)N1CCCCN2[C@@H](CO)[C@H](c3ccc(-c4ccccc4F)cc3)[C@@H]2C1	x	n	n	n	x	n	x
Cc1ccc2nc3c(c(Nc4ccc5c(c4)OCCO5)c2c1)CCC3	n	61	n	n	n	n	n
O=C(O)C1CCCN(S(=O)(=O)c2ccc(F)cc2)C1 (stereo unspecified)	x	n	n	x	n	x	x
CCN(CC)CCCNc1nc2cc(OC)c(OC)cc2c2nc(-c3cccnc3)nn12	n	115	n	x	n	x	n
Cc1ccc(Nc2nc(NCCO)c3ccccc3n2)cc1C	n	n	n	n	n	n	x
CCN(CC)CCCNC(=O)c1cc2c(-c3cccc(OC)c3)nn(C)c2s1	n	73	n	n	n	n	n
Cn1c2ccccc2c(=O)c2cc(NCCCN3CCOCC3)ccc21	n	115.7	n	n	n	n	n
O=C(COc1ccc2c(c1)oc(=O)c1ccccc12)NCCCN1CCOCC1	n	u	n	n	n	n	n
C/C=C/c1ccc2c(c1)O[C@H](CN(C)S(C)(=O)=O)[C@@H](C)CN([C@@H](C)CO)S2(=O)=O	n	n	n	u	x	n	x
Cn1c2ccccc2c2cc([N+](=O)[O-])ccc21	n	x	x	n	n	n	x
C/C=C/c1cnc2c(c1)C(=O)N([C@@H](C)CO)C[C@@H](C)[C@@H](CN(C)Cc1ccccc1)O2	n	n	n	n	x	n	x
O=C(C[C@H]1C[C@@H]2c3cc(NC(=O)C4CCOCC4)ccc3O[C@@H]2[C@@H](CO)O1)NCc1cccc(F)c1	n	n	n	n	x	n	x
CN(C)CCCN(C(=O)CCOc1ccccc1)c1nc2ccc(F)cc2s1	n	65.1	n	n	n	n	n
CCCCN(CC)CCCNC(=O)c1cc2c(-c3ccc(OC)c(OC)c3)nn(C)c2s1	n	91	n	n	n	n	n
COc1cccc(-c2nn(C)c3sc(C(=O)NCCCN(C)Cc4ccccc4)cc23)c1	n	n	n	n	n	n	x
COc1cc(-c2cnc3c(NC=O)cc(-c4cccc(C(=O)NCCN(C)C)c4)cn23)cc(OC)c1OC	n	101.5	n	n	n	n	n
O=c1c2c(nc3n1CCCCC3)sc1c(O)c(Br)ccc12	x	n	x	n	n	n	x
O=C1c2cccc3cccc(c23)C(=O)N1CCCn1ccnc1	n	51	n	n	n	n	n
COc1cccc(-c2cnc3c(NC(C)=O)cc(-c4cccc(C(=O)NCCN(C)C)c4)cn23)c1	n	78.2	n	n	n	n	n
O=C(C[C@@H]1CC[C@H]2[C@@H](COC[C@H](O)CN2Cc2cc(F)cc(F)c2)O1)NC1CCC1	n	n	n	n	x	n	x
CC(=O)N1CCCCN2[C@H](CO)[C@H](c3ccc(C#Cc4ccccc4F)cc3)[C@H]2C1	x	n	n	n	x	n	x
CCN1CCN(c2cc(C)c3cc(NC(=S)N4CCCCC4)ccc3n2)CC1	n	u	n	n	n	n	n
CCN1[C@@H]2Cn3c(ccc(-c4cccnc4)c3=O)[C@H]1[C@@H](C(=O)NC1CCCC1)[C@@H]2CO	x	x	x	n	x	n	x
C[C@H]1CN([C@@H](C)CO)C(=O)c2cccc(NC(=O)C3CC3)c2O[C@@H]1CN(C)Cc1ccc2c(c1)OCO2	x	n	n	n	x	122.4	x
COc1ccc(OC)c(Nc2nc(NCCO)c3ccccc3n2)c1	n	94.3	n	n	n	n	n
Cc1ccsc1-c1cc2nc(NCCCN(C)C)n(C)c(=O)c2s1	n	u	n	n	n	n	n
C[C@@H]1CN([C@@H](C)CO)C(=O)c2cc(NS(=O)(=O)c3ccc(F)cc3)ccc2O[C@@H](C)CCCCO[C@@H]1CN(C)S(=O)(=O)c1ccc(Cl)cc1	n	n	n	n	x	n	x
